Results: ChEMBL document CHEMBL3232847, “Discovery of 6-phenylpyrimido[4,5-b][1,4]oxazines as potent and selective acyl CoA:diacylglycerol acyltransferase 1 (DGAT1) inhibitors with in vivo efficacy in rodents” (J Med Chem, 2014)
One block for each compound: values may come before it. The source made the active and inactive calls. No cut-off for these calls is given here.

Columns and labels:
[1] = Clearance in CD1 mouse at 0.5 mg/kg, iv; format: ADME, organism-based; design: dose 0.5 mg/kg, route intravenous; conditions: in vivo
[2] = Clearance in beagle dog at 0.2 mg/kg, iv; format: ADME, organism-based, Canis lupus familiaris; design: dose 0.2 mg/kg, route intravenous; conditions: in vivo
[3] = Volume of distribution at steady state in CD1 mouse at 0.5 mg/kg, iv; format: ADME, organism-based; design: dose 0.5 mg/kg, route intravenous; conditions: in vivo, read-out: Vdss
[4] = Oral bioavailability in cynomolgus monkey at 5 mg/kg; format: ADME, organism-based, Macaca fascicularis; conditions: in vivo
[5] = molecular target: Cytochrome P450 2C9 (Homo sapiens, UniProt P11712); experiment: Inhibition of CYP2C9 (unknown origin) at 10 uM; format: ADME
Sequence of Cytochrome P450 2C9 (P11712 whole entry): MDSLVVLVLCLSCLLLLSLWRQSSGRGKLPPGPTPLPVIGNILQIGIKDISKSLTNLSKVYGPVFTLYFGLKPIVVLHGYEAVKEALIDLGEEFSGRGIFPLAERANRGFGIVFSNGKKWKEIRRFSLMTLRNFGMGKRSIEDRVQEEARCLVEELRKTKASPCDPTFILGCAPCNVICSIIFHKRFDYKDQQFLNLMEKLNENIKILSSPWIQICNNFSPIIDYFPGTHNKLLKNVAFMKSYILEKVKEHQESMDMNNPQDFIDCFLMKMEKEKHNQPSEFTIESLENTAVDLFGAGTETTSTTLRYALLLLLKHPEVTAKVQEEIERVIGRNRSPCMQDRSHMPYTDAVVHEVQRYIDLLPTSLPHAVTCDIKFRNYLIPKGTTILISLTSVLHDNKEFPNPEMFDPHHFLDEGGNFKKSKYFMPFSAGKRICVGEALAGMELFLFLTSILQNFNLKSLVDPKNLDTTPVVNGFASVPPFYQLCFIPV

[6] = AUC in cynomolgus monkey at 10 mg/kg/day, po qd; format: ADME, organism-based, Macaca fascicularis; design: route oral; conditions: plasma
Outline: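 Cynomolgus monkeys dosed orally once daily at 10 or 30 mg/kg for 21 days in a multiple-dose toxicity study. Plasma AUC was reported, with ALT/AST levels, QTc intervals and clinical and histopathological findings monitored.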

[7] = molecular target: Cytochrome P450 3A4 (Homo sapiens, UniProt P08684); experiment: Inhibition of CYP3A4 (unknown origin) at 10 uM; format: ADME
Sequence of Cytochrome P450 3A4 (P08684 whole entry): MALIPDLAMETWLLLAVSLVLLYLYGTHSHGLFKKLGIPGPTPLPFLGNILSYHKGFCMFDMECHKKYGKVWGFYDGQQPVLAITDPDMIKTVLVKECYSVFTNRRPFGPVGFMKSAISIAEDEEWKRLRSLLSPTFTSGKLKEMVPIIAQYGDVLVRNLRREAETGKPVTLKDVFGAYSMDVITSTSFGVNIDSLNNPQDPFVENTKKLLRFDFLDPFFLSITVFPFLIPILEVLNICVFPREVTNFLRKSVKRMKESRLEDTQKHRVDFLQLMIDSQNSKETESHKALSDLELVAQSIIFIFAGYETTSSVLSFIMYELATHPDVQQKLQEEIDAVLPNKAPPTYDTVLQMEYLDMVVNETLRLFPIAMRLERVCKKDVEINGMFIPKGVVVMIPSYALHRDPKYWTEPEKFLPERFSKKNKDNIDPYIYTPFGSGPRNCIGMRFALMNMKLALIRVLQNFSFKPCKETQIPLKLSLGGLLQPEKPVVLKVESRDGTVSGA

[8] = system: Rattus norvegicus; experiment: Toxicity in Sprague-Dawley rat assessed as change in clinical parameters at 10 mg/kg, po qd by 14-day multiple-dose toxicity study; format: organism-based; design: dose 10 mg/kg, route oral; conditions: in vivo
Outline: (§1)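 Sprague−Dawley rats were dosed po once daily for 14 days. Clinical and histopathological findings were assessed, and plasma AUC was recorded for each dose.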

[9] = AUC in Sprague-Dawley rat at 30 mg/kg, po qd; format: ADME, organism-based; design: dose 30 mg/kg, route oral; conditions: plasma
Outline: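 Sprague-Dawley rats dosed orally once daily for 14 days in a multiple-dose toxicity study at 10, 30 or 100 mg/kg. Plasma exposure was reported as AUC, and clinical and histopathological findings were recorded.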

[10] = system: Cynomolgus monkey; experiment: Toxicity in cynomolgus monkey assessed as elevation of prolongation of QTc interval at 10 to 30 mg/kg/day, po qd by 21-day multiple-dose toxicity study relative to control; format: organism-based, Macaca fascicularis; design: route oral; conditions: in vivo
Outline: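 Cynomolgus monkeys were dosed po once daily at 10 and 30 mg/kg for 21 days. ALT and AST levels, QTc intervals, and clinical and histopathological findings were assessed, and plasma AUC was recorded for each dose.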

[11] = Oral Bioavailability in CD1 mouse at 0.3 mg/kg; format: ADME, organism-based; conditions: in vivo
[12] = AUC in Sprague-Dawley rat at 5 mg/kg, po; format: ADME, organism-based; design: dose 5 mg/kg, route oral; conditions: plasma
[13] = molecular target: T1, Cytochrome P450 1A2 (Homo sapiens, UniProt P05177); experiment: Inhibition of CYP1A2 (unknown origin) at 10 uM; format: ADME
T1 sequence (P05177 whole entry): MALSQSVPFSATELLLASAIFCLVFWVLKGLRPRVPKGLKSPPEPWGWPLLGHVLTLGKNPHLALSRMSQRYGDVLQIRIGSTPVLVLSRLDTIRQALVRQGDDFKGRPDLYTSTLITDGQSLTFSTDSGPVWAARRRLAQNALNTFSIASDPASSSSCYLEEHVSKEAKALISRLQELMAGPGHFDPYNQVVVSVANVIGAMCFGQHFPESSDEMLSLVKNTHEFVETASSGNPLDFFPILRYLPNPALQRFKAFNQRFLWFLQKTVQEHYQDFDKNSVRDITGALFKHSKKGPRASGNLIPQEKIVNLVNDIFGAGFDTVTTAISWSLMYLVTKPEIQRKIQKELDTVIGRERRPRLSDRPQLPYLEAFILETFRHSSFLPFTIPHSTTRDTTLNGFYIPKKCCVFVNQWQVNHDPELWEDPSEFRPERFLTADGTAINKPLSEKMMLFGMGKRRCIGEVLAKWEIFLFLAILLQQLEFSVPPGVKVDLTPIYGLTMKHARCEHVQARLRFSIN

[14] = molecular target: Cytochrome P450 2D6 (Homo sapiens, UniProt P10635); experiment: Inhibition of CYP2D6 (unknown origin) at 10 uM; format: ADME
Sequence of Cytochrome P450 2D6 (P10635 whole entry): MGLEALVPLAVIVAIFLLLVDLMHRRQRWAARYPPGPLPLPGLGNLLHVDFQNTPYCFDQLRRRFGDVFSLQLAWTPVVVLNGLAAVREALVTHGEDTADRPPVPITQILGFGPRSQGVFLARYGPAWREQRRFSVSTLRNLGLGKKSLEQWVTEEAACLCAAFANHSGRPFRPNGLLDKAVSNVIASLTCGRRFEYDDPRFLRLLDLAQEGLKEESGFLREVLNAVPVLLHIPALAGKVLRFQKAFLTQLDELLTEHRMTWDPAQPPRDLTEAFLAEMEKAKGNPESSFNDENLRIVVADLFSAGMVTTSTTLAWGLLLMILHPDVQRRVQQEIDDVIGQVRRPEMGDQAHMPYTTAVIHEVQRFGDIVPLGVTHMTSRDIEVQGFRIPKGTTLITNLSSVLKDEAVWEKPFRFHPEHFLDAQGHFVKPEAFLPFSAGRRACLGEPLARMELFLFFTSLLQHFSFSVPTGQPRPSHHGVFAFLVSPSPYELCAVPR

[15] = Half life in CD1 mouse at 0.5 mg/kg, iv; format: ADME, organism-based; design: dose 0.5 mg/kg, route intravenous; conditions: in vivo
[16] = AUC in C57BL/6J mouse at 0.3 mg/kg, po; format: ADME, organism-based; design: dose 0.3 mg/kg, route oral; conditions: plasma
[17] = system: Rattus norvegicus; experiment: Toxicity in Sprague-Dawley rat assessed as sebaceous gland atrophy at 30 to 100 mg/kg, po qd by 14-day multiple-dose toxicity study; format: organism-based; design: dose 30-100 mg/kg, route oral; conditions: in vivo; outline: as §1
[18] = Volume of distribution at steady state in beagle dog at 0.5 mg/kg, iv; format: ADME, organism-based, Canis lupus familiaris; design: dose 0.5 mg/kg, route intravenous; conditions: in vivo, read-out: Vdss
[19] = molecular target: T2, Diacylglycerol O-acyltransferase 2 (Homo sapiens) (UniProt Q96PD7); experiment: Inhibition of human liver flag-tagged DGAT2 expressed in baculovirus infected insect cells up to 10 uM after 2 hrs by SPA
T2 sequence (whole entry): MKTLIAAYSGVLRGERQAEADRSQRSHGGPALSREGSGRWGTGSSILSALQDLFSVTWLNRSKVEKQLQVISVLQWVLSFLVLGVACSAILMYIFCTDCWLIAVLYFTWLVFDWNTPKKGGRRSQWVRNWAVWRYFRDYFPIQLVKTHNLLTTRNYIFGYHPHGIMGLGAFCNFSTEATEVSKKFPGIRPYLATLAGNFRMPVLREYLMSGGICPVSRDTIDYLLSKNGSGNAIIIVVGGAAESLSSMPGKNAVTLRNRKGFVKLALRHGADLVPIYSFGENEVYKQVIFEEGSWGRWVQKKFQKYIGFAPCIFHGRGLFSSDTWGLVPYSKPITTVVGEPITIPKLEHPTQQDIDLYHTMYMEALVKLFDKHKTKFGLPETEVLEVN

[20] = system: Rattus norvegicus; experiment: Toxicity in Sprague-Dawley rat assessed as sebaceous gland atrophy at 100 mg/kg, po by 14-day multiple-dose toxicity study; format: organism-based; design: dose 100 mg/kg, route oral; conditions: in vivo; outline: as §1
[21] = system: Rattus norvegicus; experiment: Reduction in plasma triglyceride level in po dosed Sprague-Dawley rat compound treated 30 mins prior to olive oil administration measured 3 hrs post olive oil administration relative to vehicle-treated control; format: functional, organism-based
Outline: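 Animals received vehicle or compound by oral gavage, then olive oil (5 mL/kg) by oral gavage 30 min later. Plasma triglycerides were measured before dosing and 3 h after the oil. The read-out was the change in TG from pre-dose, compared with vehicle-treated animals.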

[22] = Clearance in rhesus monkey at 0.2 mg/kg, iv; format: ADME, organism-based, Macaca mulatta; design: dose 0.2 mg/kg, route intravenous; conditions: in vivo
[23] = Drug metabolism in Sprague-Dawley rat liver S9 fraction assessed as 2-hydroxy compound formation by MS/MS analysis; format: ADME, subcellular
[24] = Clearance in beagle dog at 0.5 mg/kg, iv; format: ADME, organism-based, Canis lupus familiaris; design: dose 0.5 mg/kg, route intravenous; conditions: in vivo
[25] = AUC in Sprague-Dawley rat at 100 mg/kg, po; format: ADME, organism-based; design: dose 100 mg/kg, route oral; conditions: plasma

clearance [1]: 7.5 mL/min/kg
clearance [2]: 2.33 mL/min/kg
Vd [3]: 2.8 L/kg
bioavailability [4]: 99%
inhibition (INH) [5]: Not Active
AUC [6]: 607 µM·h
inhibition (INH) [7]: Not Active
AUC [9]: 78 µM·h
bioavailability [11]: 77%
AUC [12]: 22900 ng·h/mL
inhibition (INH) [13]: Not Active
inhibition (INH) [14]: Not Active
half-life [15]: 4.4 h
AUC [16]: 0.65 µM·h
Structure (SMILES): CC1(C)Oc2nc(C(F)(F)F)nc(N)c2N=C1c1ccc2c(c1)CC[C@]21CC[C@@H](CC(=O)O)CC1
Activity [8]: Non-toxic
Activity [10]: Non-toxic
Activity [17]: Toxic

clearance [1]: 1.83 mL/min/kg
Vd [18]: 1.9 L/kg
inhibition [19]: inactive
Vd [3]: 0.79 L/kg
inhibition (INH) [5]: Not Active
inhibition (INH) [7]: Not Active
clearance [22]: 3.67 mL/min/kg
Drug metabolism [23]: metabolite_detected
clearance [24]: 11 mL/min/kg
inhibition (INH) [13]: Not Active
inhibition (INH) [14]: Not Active
AUC [25]: 3750 µM·h
half-life [15]: 4.7 h
AUC [16]: 2.6 µM·h
Structure (SMILES): CC1(C)Oc2ncnc(N)c2N=C1c1ccc([C@H]2CC[C@H](CC(=O)O)CC2)cc1
Activity [20]: Toxic
Activity [21]: Dose-dependent effect
